From ChEMBL document CHEMBL1138520, “Molecular and conformational determinants of pituitary adenylate cyclase-activating polypeptide (PACAP) for activation of the PAC1 receptor” (J Med Chem, 2009)
pEC50, pIC50: −log10 of the molar value. Where a SMILES comes first, the peptide text is derived from it. [ ]: non-standard residue; d: D form. 1Nal = N[C@@H](Cc1cccc2ccccc12)C(=O)O; Hyp = O=C(O)[C@@H]1C[C@@H](O)CN1

Assays:
[1] = molecular target: T1, Pituitary adenylate cyclase-activating polypeptide type I receptor (Homo sapiens, UniProt P41586); test: Agonist activity at human recombinant PAC1 receptor expressed in CHO cells assessed as PACAP38-induced calcium mobilization by FLIPR assay; assay type: functional, cell-based
Method in brief: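 CHO cells stably expressing recombinant human PAC1, plated 24 h before assay, loaded with fluo-4 AM for 60 min at 37 °C in the dark, then rinsed into HBSS for 15 min at 37 °C. EC50 and efficacy came from nonlinear regression; 4-10 independent assays in duplicate.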
Target sequence in this assay (P41586 whole entry): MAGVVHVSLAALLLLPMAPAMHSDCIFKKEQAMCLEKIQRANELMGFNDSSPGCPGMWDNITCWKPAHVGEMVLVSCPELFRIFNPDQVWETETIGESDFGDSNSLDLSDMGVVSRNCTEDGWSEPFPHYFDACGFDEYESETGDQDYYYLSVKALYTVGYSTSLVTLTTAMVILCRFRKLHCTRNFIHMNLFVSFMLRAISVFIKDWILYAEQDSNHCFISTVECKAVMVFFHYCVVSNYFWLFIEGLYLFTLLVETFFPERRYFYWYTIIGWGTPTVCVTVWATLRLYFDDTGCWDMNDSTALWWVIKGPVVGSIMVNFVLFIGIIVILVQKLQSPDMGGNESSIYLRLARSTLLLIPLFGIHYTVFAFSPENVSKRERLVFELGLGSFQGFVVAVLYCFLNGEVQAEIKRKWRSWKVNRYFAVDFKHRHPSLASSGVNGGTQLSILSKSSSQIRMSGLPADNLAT

[2] = molecular target: T1, Pituitary adenylate cyclase-activating polypeptide type I receptor; test: Displacement of [125I]Ac-PACAP27 from human recombinant PAC1 receptor expressed in CHO cells by gamma- counter; assay type: cell-based
Target sequence in this assay (P41586 whole entry): as above

[3] = molecular target: T1, Pituitary adenylate cyclase-activating polypeptide type I receptor; test: Agonist activity at human recombinant PAC1 receptor expressed in CHO cells assessed as PACAP38-induced calcium mobilization by FLIPR assay relative to PACAP38; assay type: functional, cell-based
Method in brief: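 CHO cells stably expressing recombinant human PAC1, plated 24 h before assay, loaded with fluo-4 AM for 60 min at 37 °C in the dark, then rinsed into HBSS for 15 min at 37 °C. Peptide was added 18 s into a 150 s read (ex 480/em 525 nm), at final concentrations of 1 × 10-12 to 1 × 10^-5 M. Response was normalised to 1 × 10^-5 M PACAP38 on each plate. EC50 and efficacy came from nonlinear regression; 4-10 independent assays in duplicate.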
Target sequence in this assay (P41586 21-468 limits assumed): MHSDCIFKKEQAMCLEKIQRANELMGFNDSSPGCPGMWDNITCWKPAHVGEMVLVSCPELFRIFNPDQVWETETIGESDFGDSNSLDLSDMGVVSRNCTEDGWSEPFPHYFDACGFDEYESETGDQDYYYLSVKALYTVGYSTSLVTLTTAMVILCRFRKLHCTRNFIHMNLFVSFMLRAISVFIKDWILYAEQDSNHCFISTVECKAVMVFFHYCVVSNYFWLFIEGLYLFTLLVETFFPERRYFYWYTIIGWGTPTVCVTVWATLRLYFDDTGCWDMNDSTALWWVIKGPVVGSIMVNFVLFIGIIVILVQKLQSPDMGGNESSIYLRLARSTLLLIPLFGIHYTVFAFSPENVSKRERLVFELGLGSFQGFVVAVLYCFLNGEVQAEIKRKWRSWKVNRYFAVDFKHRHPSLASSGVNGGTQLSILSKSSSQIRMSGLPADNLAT

Row | SMILES | pEC50 [1] | pIC50 [2] | Emax [3] [%]
1 | CSCC[C@H](NC(=O)[C@H](CCC(N)=O)NC(=O)[C@H](CCCCN)NC(=O)[C@H](CCCNC(=N)N)NC(=O)[C@H](Cc1ccc(O)cc1)NC(=O)[C@H](CCCNC(=N)N)NC(=O)[C@H](CO)NC(=O)[C@H](Cc1ccc(O)cc1)NC(=O)[C@H](CO)NC(=O)[C@H](CC(=O)O)NC(=O)[C@@H](NC(=O)[C@H](Cc1ccccc1)NC(=O)[C@H](C)NC(=O)CNC(=O)[C@H](CC(=O)O)NC(=O)[C@H](CO)NC(=O)[C@@H](N)Cc1cnc[nH]1)[C@@H](C)O)C(=O)N[C@@H](C)C(=O)N[C@H](C(=O)N[C@@H](CCCCN)C(=O)N[C@@H](CCCCN)C(=O)N[C@@H](Cc1ccc(O)cc1)C(=O)N[C@@H](CC(C)C)C(=O)N[C@@H](C)C(=O)N[C@@H](C)C(=O)N[C@H](C(=O)N[C@@H](CC(C)C)C(=O)NCC(=O)N[C@@H](CCCCN)C(=O)N[C@@H](CCCNC(=N)N)C(=O)N[C@@H](Cc1ccc(O)cc1)C(=O)N[C@@H](CCCCN)C(=O)N[C@@H](CCC(N)=O)C(=O)N[C@@H](CCCNC(=N)N)C(=O)N[C@H](C(=O)N[C@@H](CCCCN)C(=O)N[C@@H](CC(N)=O)C(=O)N[C@@H](CCCCN)C(N)=O)C(C)C)C(C)C)C(C)C (H-HSDGAFTDSYSRYRKQMAVKKYLAAVLGKRYKQRVKNK-NH2) | 8.02 | 7.46 | 88.3
2 | CC[C@H](C)[C@H](NC(=O)CNC(=O)[C@H](CC(=O)O)NC(=O)[C@@H]1C[C@@H](O)CN1C(=O)[C@@H](N)Cc1cnc[nH]1)C(=O)N[C@@H](Cc1ccccc1)C(=O)N[C@H](C(=O)N[C@@H](CC(=O)O)C(=O)N[C@@H](CO)C(=O)N[C@@H](Cc1ccc(O)cc1)C(=O)N[C@@H](CO)C(=O)N[C@@H](CCCNC(=N)N)C(=O)N[C@@H](Cc1ccc(O)cc1)C(=O)N[C@@H](CCCNC(=N)N)C(=O)N[C@@H](CCCCN)C(=O)N[C@@H](CCC(N)=O)C(=O)N[C@@H](CCSC)C(=O)N[C@@H](C)C(=O)N[C@H](C(=O)N[C@@H](CCCCN)C(=O)N[C@@H](CCCCN)C(=O)N[C@@H](Cc1ccc(O)cc1)C(=O)N[C@@H](CC(C)C)C(=O)N[C@@H](C)C(=O)N[C@@H](C)C(=O)N[C@H](C(=O)N[C@@H](CC(C)C)C(=O)NCC(=O)N[C@@H](CCCCN)C(=O)N[C@@H](CCCNC(=N)N)C(=O)N[C@@H](Cc1ccc(O)cc1)C(=O)N[C@@H](CCCCN)C(=O)N[C@@H](CCC(N)=O)C(=O)N[C@@H](CCCNC(=N)N)C(=O)N[C@H](C(=O)N[C@@H](CCCCN)C(=O)N[C@@H](CC(N)=O)C(=O)N[C@@H](CCCCN)C(N)=O)C(C)C)C(C)C)C(C)C)[C@@H](C)O (H-H[Hyp]DGIFTDSYSRYRKQMAVKKYLAAVLGKRYKQRVKNK-NH2) | 9.15 | 8.07 | 94
3 | CC[C@H](C)[C@H](NC(=O)CNC(=O)[C@H](CC(=O)O)NC(=O)[C@H](CO)NC(=O)[C@@H](N)Cc1cnc[nH]1)C(=O)N[C@@H](Cc1ccccc1)C(=O)N(C)[C@H](C(=O)N[C@@H](CC(=O)O)C(=O)N[C@@H](CO)C(=O)N[C@@H](Cc1ccc(O)cc1)C(=O)N[C@@H](CO)C(=O)N[C@@H](CCCNC(=N)N)C(=O)N[C@@H](Cc1ccc(O)cc1)C(=O)N[C@@H](CCCNC(=N)N)C(=O)N[C@@H](CCCCN)C(=O)N[C@@H](CCC(N)=O)C(=O)N[C@@H](CCSC)C(=O)N[C@@H](C)C(=O)N[C@H](C(=O)N[C@@H](CCCCN)C(=O)N[C@@H](CCCCN)C(=O)N[C@@H](Cc1ccc(O)cc1)C(=O)N[C@@H](CC(C)C)C(=O)N[C@@H](C)C(=O)N[C@@H](C)C(=O)N[C@H](C(=O)N[C@@H](CC(C)C)C(=O)NCC(=O)N[C@@H](CCCCN)C(=O)N[C@@H](CCCNC(=N)N)C(=O)N[C@@H](Cc1ccc(O)cc1)C(=O)N[C@@H](CCCCN)C(=O)N[C@@H](CCC(N)=O)C(=O)N[C@@H](CCCNC(=N)N)C(=O)N[C@H](C(=O)N[C@@H](CCCCN)C(=O)N[C@@H](CC(N)=O)C(=O)N[C@@H](CCCCN)C(N)=O)C(C)C)C(C)C)C(C)C)[C@@H](C)O | 6.00 | 6.00 | 40
4 | CC[C@H](C)[C@H](NC(=O)CNC(=O)[C@H](CC(=O)O)NC(=O)[C@H](CO)NC(=O)[C@@H](N)Cc1cnc[nH]1)C(=O)N[C@@H](C)C(=O)N[C@H](C(=O)N[C@@H](CC(=O)O)C(=O)N[C@@H](CO)C(=O)N[C@@H](Cc1ccc(O)cc1)C(=O)N[C@@H](CO)C(=O)N[C@@H](CCCNC(=N)N)C(=O)N[C@@H](Cc1ccc(O)cc1)C(=O)N[C@@H](CCCNC(=N)N)C(=O)N[C@@H](CCCCN)C(=O)N[C@@H](CCC(N)=O)C(=O)N[C@@H](CCSC)C(=O)N[C@@H](C)C(=O)N[C@H](C(=O)N[C@@H](CCCCN)C(=O)N[C@@H](CCCCN)C(=O)N[C@@H](Cc1ccc(O)cc1)C(=O)N[C@@H](CC(C)C)C(=O)N[C@@H](C)C(=O)N[C@@H](C)C(=O)N[C@H](C(=O)N[C@@H](CC(C)C)C(=O)NCC(=O)N[C@@H](CCCCN)C(=O)N[C@@H](CCCNC(=N)N)C(=O)N[C@@H](Cc1ccc(O)cc1)C(=O)N[C@@H](CCCCN)C(=O)N[C@@H](CCC(N)=O)C(=O)N[C@@H](CCCNC(=N)N)C(=O)N[C@H](C(=O)N[C@@H](CCCCN)C(=O)N[C@@H](CC(N)=O)C(=O)N[C@@H](CCCCN)C(N)=O)C(C)C)C(C)C)C(C)C)[C@@H](C)O (H-HSDGIATDSYSRYRKQMAVKKYLAAVLGKRYKQRVKNK-NH2) | 7.76 | 6.68 | 50.4
5 | CC[C@H](C)[C@H](NC(=O)CNC(=O)[C@H](CC(=O)O)NC(=O)[C@H](CO)NC(=O)[C@@H](N)Cc1cnc[nH]1)C(=O)N[C@@H](Cc1cccc2ccccc12)C(=O)N[C@H](C(=O)N[C@@H](CC(=O)O)C(=O)N[C@@H](CO)C(=O)N[C@@H](Cc1ccc(O)cc1)C(=O)N[C@@H](CO)C(=O)N[C@@H](CCCNC(=N)N)C(=O)N[C@@H](Cc1ccc(O)cc1)C(=O)N[C@@H](CCCNC(=N)N)C(=O)N[C@@H](CCCCN)C(=O)N[C@@H](CCC(N)=O)C(=O)N[C@@H](CCSC)C(=O)N[C@@H](C)C(=O)N[C@H](C(=O)N[C@@H](CCCCN)C(=O)N[C@@H](CCCCN)C(=O)N[C@@H](Cc1ccc(O)cc1)C(=O)N[C@@H](CC(C)C)C(=O)N[C@@H](C)C(=O)N[C@@H](C)C(=O)N[C@H](C(=O)N[C@@H](CC(C)C)C(=O)NCC(=O)N[C@@H](CCCCN)C(=O)N[C@@H](CCCNC(=N)N)C(=O)N[C@@H](Cc1ccc(O)cc1)C(=O)N[C@@H](CCCCN)C(=O)N[C@@H](CCC(N)=O)C(=O)N[C@@H](CCCNC(=N)N)C(=O)N[C@H](C(=O)N[C@@H](CCCCN)C(=O)N[C@@H](CC(N)=O)C(=O)N[C@@H](CCCCN)C(N)=O)C(C)C)C(C)C)C(C)C)[C@@H](C)O (H-HSDGI[1Nal]TDSYSRYRKQMAVKKYLAAVLGKRYKQRVKNK-NH2) | 8.85 | 8.30 | 106
6 | CC[C@H](C)[C@H](NC(=O)CNC(=O)[C@H](C)NC(=O)[C@H](CO)NC(=O)[C@@H](N)Cc1cnc[nH]1)C(=O)N[C@@H](Cc1ccccc1)C(=O)N[C@H](C(=O)N[C@@H](CC(=O)O)C(=O)N[C@@H](CO)C(=O)N[C@@H](Cc1ccc(O)cc1)C(=O)N[C@@H](CO)C(=O)N[C@@H](CCCNC(=N)N)C(=O)N[C@@H](Cc1ccc(O)cc1)C(=O)N[C@@H](CCCNC(=N)N)C(=O)N[C@@H](CCCCN)C(=O)N[C@@H](CCC(N)=O)C(=O)N[C@@H](CCSC)C(=O)N[C@@H](C)C(=O)N[C@H](C(=O)N[C@@H](CCCCN)C(=O)N[C@@H](CCCCN)C(=O)N[C@@H](Cc1ccc(O)cc1)C(=O)N[C@@H](CC(C)C)C(=O)N[C@@H](C)C(=O)N[C@@H](C)C(=O)N[C@H](C(=O)N[C@@H](CC(C)C)C(=O)NCC(=O)N[C@@H](CCCCN)C(=O)N[C@@H](CCCNC(=N)N)C(=O)N[C@@H](Cc1ccc(O)cc1)C(=O)N[C@@H](CCCCN)C(=O)N[C@@H](CCC(N)=O)C(=O)N[C@@H](CCCNC(=N)N)C(=O)N[C@H](C(=O)N[C@@H](CCCCN)C(=O)N[C@@H](CC(N)=O)C(=O)N[C@@H](CCCCN)C(N)=O)C(C)C)C(C)C)C(C)C)[C@@H](C)O (H-HSAGIFTDSYSRYRKQMAVKKYLAAVLGKRYKQRVKNK-NH2) | 5.00 | 7.01 | 64.1
7 | CC[C@H](C)[C@H](NC(=O)[C@H](C)NC(=O)[C@H](CC(=O)O)NC(=O)[C@H](CO)NC(=O)[C@@H](N)Cc1cnc[nH]1)C(=O)N[C@@H](Cc1ccccc1)C(=O)N[C@H](C(=O)N[C@@H](CC(=O)O)C(=O)N[C@@H](CO)C(=O)N[C@@H](Cc1ccc(O)cc1)C(=O)N[C@@H](CO)C(=O)N[C@@H](CCCNC(=N)N)C(=O)N[C@@H](Cc1ccc(O)cc1)C(=O)N[C@@H](CCCNC(=N)N)C(=O)N[C@@H](CCCCN)C(=O)N[C@@H](CCC(N)=O)C(=O)N[C@@H](CCSC)C(=O)N[C@@H](C)C(=O)N[C@H](C(=O)N[C@@H](CCCCN)C(=O)N[C@@H](CCCCN)C(=O)N[C@@H](Cc1ccc(O)cc1)C(=O)N[C@@H](CC(C)C)C(=O)N[C@@H](C)C(=O)N[C@@H](C)C(=O)N[C@H](C(=O)N[C@@H](CC(C)C)C(=O)NCC(=O)N[C@@H](CCCCN)C(=O)N[C@@H](CCCNC(=N)N)C(=O)N[C@@H](Cc1ccc(O)cc1)C(=O)N[C@@H](CCCCN)C(=O)N[C@@H](CCC(N)=O)C(=O)N[C@@H](CCCNC(=N)N)C(=O)N[C@H](C(=O)N[C@@H](CCCCN)C(=O)N[C@@H](CC(N)=O)C(=O)N[C@@H](CCCCN)C(N)=O)C(C)C)C(C)C)C(C)C)[C@@H](C)O (H-HSDAIFTDSYSRYRKQMAVKKYLAAVLGKRYKQRVKNK-NH2) | 8.13 | 8.01 | 90.2
